Laboratory results published in ChEMBL document CHEMBL4725347, “Discovery of a Monoiodo Aza-BODIPY Near-Infrared Photosensitizer: in vitro and in vivo Evaluation for Photodynamic Therapy” (J Med Chem, 2020).
Activity calls are given as the source filed them. The rule behind the calls is not given here.

Legend:
[1] = Drug uptake in human HeLa cells xenografted Balb/c nu/nu mouse spleen at 2 mg/kg, iv measured within 1 hr by fluorescence imaging analysis; format: ADME, organism-based; conditions: in vivo
How it was run: (§1)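 Female Balb/c nu/nu mice bore subcutaneous HeLa tumors (5×10^6 cells, right back) and received 2 mg/kg via tail vein. Living mice were imaged under isoflurane at time points (ex 680/em 720 nm, 1 s exposure). At set times mice were euthanized and heart, liver, spleen, lungs, kidneys and tumor imaged ex vivo; ROI quantified, mean ± SD, n = 3.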

[2] = Photostability of the compound in PBS containing 1% Cremophor EL/1,2-propanediol (10:3, v:v) system assessed as compound degradation irradiated with 90 mW/cm2 light; format: physicochemical; conditions: buffer
SW480 = test: Phototoxicity against human SW480 cells assessed as reduction in cell viability preincubated for 3 hrs followed by 54 J/cm2 light irradiation and measured after 24 hrs by MTT assay; format: functional, cell-based; conditions: SW480, light or radiation study
How it was run: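 PS formulated in PBS containing Cremophor EL/1,2-propanediol (10:3, v:v) after THF removal, filtered, with concentration confirmed by UV-Vis. Cells were grown in DMEM with 10% FBS and seeded at 3×10^3 per well overnight. They were incubated with PS for 3 h, irradiated at λ > 590 nm, kept 24 h at 37 °C, then given MTT (0.5 mg/mL, 4 h) with DMSO solubilization and A490 read-out.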

HeLa [3] = test: Induction of apoptosis in human HeLa cells assessed as necrotic cells at 200 nM preincubated for 3 hrs followed by 54 J/cm2 light irradiation and measured after 24 hrs by Annexin-V-FITC/propidium iodide staining based flow cytometry (reference value: 2.8%); format: functional
How it was run: (§2)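 HeLa cells in six-well plates were exposed to compound for 3 h, irradiated (λ > 590 nm), and incubated 24 h at 37 °C. Cells were then harvested, washed with PBS, and stained with annexin V-FITC/PI for 20 min at room temperature before immediate flow cytometry. Untreated, unirradiated cells served as control.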

[4] = Drug uptake in mitochondria of human HeLa cells at 5 uM incubated for 2 hrs under dark condition by mito-tracker green FM dye based laser confocal microscopic analysis; format: ADME
How it was run: (§3)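 HeLa cells adhered overnight on glass-bottom dishes and were loaded with 5 μM compound in the dark for 2 h. After PBS washes, cells were stained with Mito-Tracker Green FM 250 nM for 30 min, Lyso-Tracker Green 160 nM for 30 min, or ER-Tracker Green 2 μM for 45 min. Confocal imaging: trackers excited at 488 nm, collected 500–560 nm; compound excited at 633 nm, collected 650–740 nm.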

HeLa [5] = test: Induction of apoptosis in human HeLa cells assessed as necrotic cells at 200 nM preincubated for 3 hrs followed by 27 J/cm2 light irradiation and measured after 24 hrs by Annexin-V-FITC/propidium iodide staining based flow cytometry (reference value: 2.8%); format: functional; how it was run: as §2
[6] = Induction of singlet oxygen generation in N,N-dimethylformamide assessed as relative rate of DPBF degradation to MB at 1 uM irradiated with 90 mW/cm2 halogen light; format: functional
How it was run: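 Singlet oxygen generation measured with 1,3-diphenylisobenzofuran (DPBF) as scavenger. The decrease in DPBF absorbance at 411 nm was monitored over time during light irradiation, and the photodegradation rate was calculated.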

[7] = Drug uptake in Balb/c nu/nu mouse xenografted with human HeLa cells at 2 mg/kg, iv measured up to 3 hrs by fluorescence imaging analysis; format: ADME, organism-based; conditions: in vivo; how it was run: as §1
[8] = Drug uptake in human HeLa cells xenografted Balb/c nu/nu mouse liver at 2 mg/kg, iv measured within 1 hr by fluorescence imaging analysis; format: ADME, organism-based; conditions: in vivo; how it was run: as §1
[9] = Toxicity in human HeLa cells xenografted Balb/c nu/nu mouse assessed as body weight loss at 2 mg/kg, iv pretreated for 15 mins followed by 54 J/cm2 light irradiation for 10 mins and measured for 24 days; format: organism-based; conditions: in vivo, 0.25 h
How it was run: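 Female Balb/c nu/nu mice (18-22 g) carried subcutaneous HeLa cells (about 5×10^6, right back) and were treated on day 7 at a tumor volume of 80-100 mm³. Five mice per group received a tail-vein dose; saline controls were also irradiated. Fifteen minutes later the tumor was irradiated once with a 75 W halogen lamp (590 nm cut-on, 90 mW/cm², 10 min), without anaesthesia. Body weight was recorded every other day.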

HeLa [10] = test: Antitumor activity against human HeLa cells xenografted in Balb/c nu/nu mouse assessed as tumor growth inhibition at 2 mg/kg, iv pretreated for 15 mins followed by 54 J/cm2 light irradiation for 10 mins and measured after 24 days; format: functional, organism-based
How it was run: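 Female Balb/c nu/nu mice with subcutaneous HeLa tumors (5×10^6 cells) reaching 80–100 mm³ on day 7 were randomized, n = 5 per group. Mice received 2 mg/kg by tail vein, or saline for controls. After 15 min the tumor was irradiated once with 54 J/cm² (75 W halogen lamp, >590 nm filter, 90 mW/cm², 10 min), unanaesthetized. Calipers every other day; V = 0.5×L×W²; body weight tracked.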

HeLa [11] = test: Induction of apoptosis in human HeLa cells assessed as late apoptotic cells at 200 nM preincubated for 3 hrs followed by 54 J/cm2 light irradiation and measured after 24 hrs by Annexin-V-FITC/propidium iodide staining based flow cytometry (reference value: 5.92%); format: functional; how it was run: as §2
HeLa [12] = test: Induction of apoptosis in human HeLa cells assessed as early apoptotic cells at 40 nM preincubated for 3 hrs followed by 54 J/cm2 light irradiation and measured after 24 hrs by Annexin-V-FITC/propidium iodide staining based flow cytometry (reference value: 0.54%); format: functional; how it was run: as §2
[13] = Drug uptake in lysosomes of human HeLa cells at 5 uM incubated for 2 hrs under dark condition by Lyso tracker green dye based laser confocal microscopic analysis; format: ADME, subcellular, Lysosome; how it was run: as §3
[14] = Absorption property of the compound in PBS containing 1% Cremophor EL/1,2-propanediol (10:3, v:v) system assessed as absorption coefficient by UV-visible spectrophotometric method; format: physicochemical; conditions: buffer
How it was run: (§4)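 Electronic absorption spectra recorded by UV-visible spectrophotometry at room temperature. Solvents were chloroform, isopropanol, acetonitrile, DMF, and PBS buffer containing 1% Cremophor EL/1,2-propanediol (10:3, v:v). Chloroform data were referenced to the non-halogenated parent dye.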

HeLa [15] = test: Induction of reactive oxygen species generation in human HeLa cells at 0.004 to 2.5 uM incubated for 3 hrs prior to H2DCFDA addition for 20 mins followed by 54 J/cm2 light irradiation by microplate reader analysis; format: functional, cell-based; conditions: dose microM 0.004-2.5, time 3.0 hrs
How it was run: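 HeLa cells were exposed to 0.004, 0.02, 0.10, 0.5 or 2.5 μM for 3 h, washed, and loaded with H2DCFDA 10 μM in PBS for 20 min at 37 °C. After washing, cells in PBS were irradiated with 54 J/cm² (λ > 590 nm) or kept dark. Fluorescence was read by confocal microscopy and by plate reader (ex 485/em 538 nm).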

[16] = Drug uptake in human HeLa cells xenografted Balb/c nu/nu mouse lung at 2 mg/kg, iv measured within 1 hr by fluorescence imaging analysis; format: ADME, organism-based; conditions: in vivo; how it was run: as §1
[17] = Absorption property of the compound in chloroform assessed as absorption coefficient by UV-visible spectrophotometric method; format: physicochemical; how it was run: as §4
[18] = Absorption property of the compound in acetonitrile assessed as absorption coefficient by UV-visible spectrophotometric method; format: physicochemical; how it was run: as §4

COc1ccc(C2=[N+]3C(=Nc4c(-c5ccccc5)cc(-c5ccc(OC)cc5)n4[B-]3(F)F)C(c3ccccc3)=C2I)cc1
Drug uptake [1]: Active | Stabilty [2]: Stable | IC50 (SW480): 86 nM | Activity (HeLa [3]): 2.22% | Drug uptake [4]: Active | Activity (HeLa [5]): 21.64% | fold change (FC) [6]: 1.3 | Drug uptake [7]: Active | Drug uptake [8]: Active | Activity [9]: Non-Toxic | TGI (HeLa [10]): Active | Activity (HeLa [11]): 8.6% | Activity (HeLa [12]): 10.68% | Drug uptake [13]: Active | Activity [14]: 34000 M⁻¹ cm⁻¹ | Activity (HeLa [15]): Active | Drug uptake [16]: Active | Activity [17]: 97000 M⁻¹ cm⁻¹ | Activity [18]: 59300 M⁻¹ cm⁻¹
